Compounds with a hit are over-represented: about 2.6% of the library has one in this group of screens.
DENV2 CPE – inhibitors of DENV2 cytopathic effect, primary screen, cell-based, plate reader, single concentration; CPE inhibition, % at 9.99 µM; 350,000 tested, 1.7% active; AID 651640, 2012; DENV2-infected cells, cytopathic effect rescue; in the data active means CPE inhibition above about 20%, passing the limit was not always enough; inconclusive means no clear call, values can overlap the other calls; tested in BHK-21 cells;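 further: 0% = median of neutral control wells and 100% = median of positive control wells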
GSIS activator – GLuc luminescence reporter in INS-1E cells, primary screen for activators of glucose-dependent secretion of insulin | INS-1E GLuc reporter insulin secretion, 2-3 h | activation, % at 16.6 µM | 370,000 tested, 0.61% active | AID 743287, 2014;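 active means lowest replicate activation of at least 40%, so every replicate reaches that level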;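 further: 0% = median of neutral control wells and 100% = median of IBMX positive control wells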
CFTR F508del cor – F508del CFTR correction, initial screen, CFBE line, single point. CFBE cells, YFP halide quenching; stimulated with forskolin plus potentiator P3; % fluorescence drop versus neutral controls. activity (quench increase), % at 7.58 µM. 350,000 tested, 0.36% active. AID 720511, 2013;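 active means mean added fluorescence quench of at least 8% versus neutral control, with both replicates also reaching 8%; inconclusive means only one of the mean or replicate conditions met; inactive means mean below 8% and not both replicates reaching 8%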;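 further: cells transiently co-express mutant CFTR-F508del with the halide-sensitive YFP; corrector assay measuring rescue of mutant channel to the surface after 24 h compound exposure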
ERAP1 HTS inh – human ERAP1 aminopeptidase inhibitors, primary screen, biochemical, single point, plate reader | recombinant ERAP1, Leu-AMC fluorescence, 60 min | inhibition, % at 10.7 µM | 340,000 tested, 0.15% active | AID 652197, 2013;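 active means mean replicate inhibition of at least 30%, or all replicates individually reaching that 30% level; inactive means mean below 30% and not every replicate reaching it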;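 further: 0% = neutral control wells and 100% = L-leucinethiol positive control wells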
E-selectin induc – E-selectin induction in HUVECs, primary screen, imaging, HUVEC, immunofluorescence imaging, single point; P16581; normalized: neutral wells 0, TNF-alpha wells 100; activation, % at 7.58 µM; 260,000 tested, 0.37% active; AID 686992, 2013;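 active means mean E-selectin-positive cell signal at least 10% of the positive control, reached in at least 60% of replicates, without over 20% cell loss; inconclusive means no rule given, readout overlaps actives, possibly toxicity-flagged; inactive means the rest, including those meeting only one limit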
Target sequence (P16581 whole entry, looked up): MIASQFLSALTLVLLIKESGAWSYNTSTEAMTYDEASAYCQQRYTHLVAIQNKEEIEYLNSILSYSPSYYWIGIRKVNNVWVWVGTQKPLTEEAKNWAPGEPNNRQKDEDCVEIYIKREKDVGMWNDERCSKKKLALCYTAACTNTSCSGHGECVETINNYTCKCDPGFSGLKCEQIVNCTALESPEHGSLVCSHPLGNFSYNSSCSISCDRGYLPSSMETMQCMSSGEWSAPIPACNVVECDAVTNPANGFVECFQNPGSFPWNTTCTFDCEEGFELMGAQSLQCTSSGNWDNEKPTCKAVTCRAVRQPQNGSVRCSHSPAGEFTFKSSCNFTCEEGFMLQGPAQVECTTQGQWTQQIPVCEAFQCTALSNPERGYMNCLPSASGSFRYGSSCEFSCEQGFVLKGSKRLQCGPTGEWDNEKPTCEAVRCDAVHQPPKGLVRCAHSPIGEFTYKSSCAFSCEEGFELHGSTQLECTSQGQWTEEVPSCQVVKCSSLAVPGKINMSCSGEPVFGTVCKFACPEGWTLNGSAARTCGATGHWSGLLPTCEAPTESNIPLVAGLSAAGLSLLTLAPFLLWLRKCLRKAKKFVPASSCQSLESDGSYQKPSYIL
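Assay system: HUVEC primary endothelial cells. Input: 3,000 HUVEC seeded per well. Doses: one compound dose added by pin transfer. Read-out basis: % PE-positive cells. Benchmarks: TNF-alpha high, DMSO low. Detection: immunofluorescence imaging. Buffer or medium: EGM-2, gelatin.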
miR122 inh – miR-122 Renilla sensor signal increase in Huh7, primary screen, miR-122 inhibitor project, cell-based, single point, plate reader; Huh7 miR-122 Renilla luciferase sensor, 48 h; neutral wells = 0, positive control = 100; activation (reporter increase), % at 12.5 µM; 340,000 tested, 0.3% active;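 active means mean replicate activation score at least 90 and every replicate individually at or above 90; inconclusive means only one of the two criteria met; inactive means neither criterion met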;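 further: higher luciferase means less miR-122 activity so hits act as miR-122 inhibitors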
Numbers without * were called inactive; ! = not active in a repeat; [ ] = remark or other dose.

For CC1=CC(c2ccccc2)n2nc(NC(=O)CCC(=O)O)nc2N1 (stereo not drawn) the results were DENV2 CPE 3, GSIS activator 65*, CFTR F508del cor 2, E-selectin induc 0 and miR122 inh -6.
CN(C[C@H]1[C@H](c2ccccc2)[C@@H](CO)N1CC1CC1)C(=O)c1ccccc1 was read as DENV2 CPE -6, GSIS activator 2, CFTR F508del cor 1, ERAP1 HTS inh 1, E-selectin induc 0 and miR122 inh -6[16.7 µM].
`CC(C)c1nc2oc3c(NCCO)ncnc3c2c2c1COC(C)(C)C2` gave DENV2 CPE -3, GSIS activator 17, CFTR F508del cor 13* and E-selectin induc 0.
CC(=O)c1ccc(OCC(=O)N(C2CCCCC2)C2CCS(=O)(=O)C2)cc1 (stereo not drawn) was read as DENV2 CPE 2, GSIS activator 54*, CFTR F508del cor -4, ERAP1 HTS inh 0 and E-selectin induc 0.
COc1ccc(S(=O)(=O)Nc2ccc3c(c2)C(=O)N([C@@H](C)CO)C[C@H](C)[C@H](CN(C)S(=O)(=O)c2ccc(F)cc2)O3)cc1 was read as DENV2 CPE 31*!, GSIS activator -17, CFTR F508del cor 2, ERAP1 HTS inh 1, E-selectin induc 0 and miR122 inh -2[16.7 µM].
For CCc1c(-c2ccccc2)ncn1Cc1cccc(-c2ccccc2)c1 the results were DENV2 CPE 1, GSIS activator -31, CFTR F508del cor 1, ERAP1 HTS inh -6 and E-selectin induc 0.
CCN1CCN(Cc2ccc(NC(=O)c3cc(NC(=O)c4cnn(-c5ccccc5)c4N)cc(OC)c3)cc2C(F)(F)F)CC1 was read as DENV2 CPE 82*, GSIS activator -2, CFTR F508del cor -6, E-selectin induc 0 and miR122 inh -5.
Cc1ccc(NC(=O)c2cc(-c3cc(Cl)ccc3C)n[nH]2)cc1NS(C)(=O)=O was read as DENV2 CPE 27*, GSIS activator -13, CFTR F508del cor 0, ERAP1 HTS inh 9, E-selectin induc 0 and miR122 inh -3.
`c1ccn2cc(-c3ccc4c(c3)OCCO4)nc2c1` gave DENV2 CPE 10, GSIS activator 7, CFTR F508del cor -5, ERAP1 HTS inh 1 and E-selectin induc 4.
Screening COCC(=O)N(C)C[C@@H]1Oc2ncc(C#CC(C)(C)O)cc2C(=O)N([C@@H](C)CO)C[C@@H]1C returned DENV2 CPE 24*, GSIS activator 17, CFTR F508del cor 2, ERAP1 HTS inh 1, E-selectin induc 0 and miR122 inh 10[16.7 µM].
For CC12CCC3c4ccc(O)cc4CCC3C1CCC2=O (stereo not drawn) the results were DENV2 CPE 1, GSIS activator 11, CFTR F508del cor 9.4*, ERAP1 HTS inh -3, E-selectin induc 1 and miR122 inh 6.
`CCNC(=O)[C@@H]1[C@@H](CO)[C@@H]2Cn3c(ccc(-c4ccc(F)cc4)c3=O)[C@H]1N2C` gave DENV2 CPE 0, GSIS activator 7, CFTR F508del cor 2, ERAP1 HTS inh 9, E-selectin induc 0 and miR122 inh 15[16.7 µM].
C[C@H](O)C#Cc1ccc([C@H]2[C@@H](CO)N3CCCCN(C(=O)Nc4ccccc4)C[C@@H]23)cc1 was read as DENV2 CPE 23*, GSIS activator -7, CFTR F508del cor 1, ERAP1 HTS inh -1, E-selectin induc 0 and miR122 inh 0[16.7 µM].
For O=C(NC1Cc2ccccc2C1)[C@H]1[C@H](CO)[C@H]2Cn3c(ccc(C4=CCCCC4)c3=O)[C@@H]1N2 the results were DENV2 CPE -3, GSIS activator 0, CFTR F508del cor 0, E-selectin induc 0 and miR122 inh -7[16.7 µM].
For CCCCCC(=O)N1C[C@@H](O)[C@H](n2cc(COC(=O)c3ccccc3)nn2)C[C@@H]1c1ccc(C)cc1 the results were DENV2 CPE 74*, GSIS activator -20, CFTR F508del cor -1, ERAP1 HTS inh 0, E-selectin induc 0 and miR122 inh -2.
Screening C[C@@H]1CCCCO[C@H](CN(C)S(=O)(=O)c2ccc(Cl)cc2)[C@@H](C)CN([C@H](C)CO)C(=O)c2cc(NC(=O)NC3CCCCC3)ccc2O1 returned DENV2 CPE 17, GSIS activator 0, CFTR F508del cor 2, ERAP1 HTS inh 1, E-selectin induc 0 and miR122 inh -2[16.7 µM].
`C[C@H]1CN([C@@H](C)CO)S(=O)(=O)c2ccc(/C=C/c3ccccc3)cc2O[C@@H]1CN(C)Cc1ccccc1` gave DENV2 CPE 5, GSIS activator -5, CFTR F508del cor 5, ERAP1 HTS inh 0 and miR122 inh -9[16.7 µM].
Screening COc1ccc(-c2nnc(SCC(=O)Nc3cc(C)on3)n2C)cc1OC returned DENV2 CPE 10, GSIS activator 65*, CFTR F508del cor 1, ERAP1 HTS inh -3 and miR122 inh 3.
Screening CC(C)(C)c1cc(C(F)(F)F)n2ncc(-c3ccccc3)c2n1 returned DENV2 CPE -3, GSIS activator -6, CFTR F508del cor 1, ERAP1 HTS inh 0 and miR122 inh -4.
For COc1ccc(CCN(C)C(=O)CSc2ncnc3sccc23)cc1OC the results were DENV2 CPE -4, GSIS activator 78*, CFTR F508del cor 3 and ERAP1 HTS inh 0.
`CC1CCC(C(C)C)C(OCC(O)CNC(C)(C)C)C1` (stereo not drawn) gave DENV2 CPE -4, GSIS activator 24, CFTR F508del cor 5 and ERAP1 HTS inh 6.
`C[C@@H]1CN([C@H](C)CO)C(=O)c2cc(C#CC3CC3)cnc2O[C@H]1CN(C)C` gave DENV2 CPE 3, GSIS activator 0, CFTR F508del cor -1, ERAP1 HTS inh -2, E-selectin induc 0 and miR122 inh -7[16.7 µM].
`CCN(CC(=O)NCc1cccs1)C(=O)/C=C/c1ccc(OC)cc1OC` gave DENV2 CPE 30*, GSIS activator -14, CFTR F508del cor -4, ERAP1 HTS inh 0, E-selectin induc 12 and miR122 inh 1.
